The subject of data set [1] is HT-29. The experiment in a line: Cytotoxicity against human HT-29 cells under hypoxic condition assessed as inhibition of cell proliferation after 4 hrs by SRB method. It is filed as functional, cell-based. The conditions noted are these: HT-29, 4 h. The method, boiled down: (§1)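 Log-phase monolayers were exposed 4 h under 20% O₂ or anoxia (<20 ppm O₂), then stained with sulforhodamine B 5 days later. IC50, interpolated as the concentration reducing cell density to 50% of same-plate controls, is given as mean of 3−9 experiments. HCR = IC50(oxic)/IC50(hypoxic), taken as the mean of intraexperiment ratios from 3−6 experiments.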

The subject of data set [2] is HT-29. The experiment in a line: Ratio of IC50 for human HT-29 cells under oxic condition to IC50 for human HT-29 cells under hypoxic condition. It is filed as functional. Summed up:
as §1

In data set [3] the test system is NCI-H460. The experiment in a line: Ratio of IC50 for human H460 cells under oxic condition to IC50 for human H460 cells under hypoxic condition. The data set is classed as functional. The method, boiled down:
(§2)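 Antiproliferative assay on the cell-line panel: 4 h drug exposure under 20% O₂ or anoxia (<20 ppm O₂), then sulforhodamine B staining after 5 days. HCR = IC50(oxic)/IC50(hypoxic), taken as the mean of intraexperiment ratios from 2−5 experiments.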

Data set [4] in a line: Ratio of IC50 for human H1299 cells under oxic condition to IC50 for human H1299 cells under hypoxic condition. The data set is classed as functional. The method, boiled down: as §2
Another data set concerns A549. The data set can be described thus: Ratio of IC50 for human A549 cells under oxic condition to IC50 for human A549 cells under hypoxic condition. The data set is classed as functional. Summed up: as §2
In data set [5] the test system is SiHa. The experiment in a line: Cytotoxicity against human SiHa cells under hypoxic condition assessed as inhibition of cell proliferation after 4 hrs. The data set is classed as functional, cell-based. The method, boiled down:
(§3)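 Log-phase monolayers were exposed to drug for 4 h, aerobic (20% O2) for line 5 and anoxic (<20 ppm O2) for line 4. Cell density was read by sulforhodamine B staining 5 days later. IC50 was interpolated as the concentration reducing density to 50% of same-plate controls; mean ± SEM of 3–9 experiments.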

A further data set concerns C-33-A. The data set can be described thus: Ratio of IC50 for human C33A cells under oxic condition to IC50 for human C33A cells under hypoxic condition. The data set is classed as functional. The method, boiled down: as §2
Data set [6] deals with SiHa. The data set can be described thus: Cytotoxicity against human SiHa cells under oxic condition assessed as inhibition of cell proliferation after 4 hrs. It is filed as functional, cell-based. Summed up: as §3
Data set [7] concerns HT-29. The experiment in a line: Cytotoxicity against human HT-29 cells under oxic condition assessed as inhibition of cell proliferation after 4 hrs by SRB method. The data set is classed as functional, cell-based. As to conditions: HT-29, 4 h. The method, boiled down: as §1
(Sulforhodamine B stains cellular protein and so reports cell mass.)

The next data set concerns HCT-116. The experiment in a line: Ratio of IC50 for human HCT116 cells under oxic condition to IC50 for human HCT116 cells under hypoxic condition. It is filed as functional. Summed up: as §2
In data set [8] the test system is SiHa. The data set can be described thus: Cytotoxicity against human SiHa cells under oxic condition after 4 hrs by clonogenic assay. The data set is classed as functional, cell-based. Summed up:
(§4)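 Cells were exposed to drug in duplicate for 4 h at 37 °C, either aerobic (95% air, 5% CO₂) or in an anaerobic chamber (<0.001% O₂). Medium was αMEM + 10% FCS with added glucose (final 17 mmol/L) and 200 μmol/L 2′-deoxycytidine. Cells were then trypsinized and plated; colonies >50 cells were counted after 14 days (methylene blue). C10 = concentration giving 10% survival vs controls; HCR = C10(oxic)/C10(hypoxic).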

Data set [9] deals with SiHa. The experiment in a line: Cytotoxicity against human SiHa cells under hypoxic condition assessed as after 4 hrs by clonogenic assay. The data set is classed as functional, cell-based. The method, boiled down: as §4
Data set [10] concerns SiHa. The experiment in a line: Antitumor activity against human SiHa cells xenografted in immunocompromized gamma irradiated mouse assessed as number of colony forming cells per gram of tumor tissue at 13 umol/kg, iv tumor excised post 18 hrs followed by culturing for 14 days. It is filed as functional. The method, boiled down:
(§5)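 SiHa tumours grown subcutaneously in male mice from 10⁷ cultured cells; randomized at 8−10 mm mean diameter. Compound in phosphate-buffered saline with 4 equiv sodium bicarbonate, given via tail vein at the stated dose, alone or 5 min after 15 Gy whole-body cobalt-60 γ irradiation. Tumours excised 18 h after dosing, cells cultured 14 days for clonogens. Groups of 3 (drug alone) or 5 (radiation + drug).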

Data set [11] deals with HT-29. The data set can be described thus: Ratio of C10 for human HT-29 cells under oxic condition to C10 for human HT-29 cells under hypoxic condition by clonogenic assay. The data set is classed as functional. The method, boiled down:
as §4

Data set [12] relates to SiHa. The experiment in a line: Antitumor activity against human SiHa cells xenografted in immunocompromized gamma irradiated mouse assessed as log cell kill at 13 umol/kg, iv tumor excised post 18 hrs followed by culturing for 14 days under hypoxic condition. The data set is classed as functional. The method, boiled down: (§6)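 Male immunocompromised mice bearing subcutaneous tumours (10^7 cultured cells), randomized at 8–10 mm mean diameter. Compound in PBS with 4 equiv sodium bicarbonate given iv (tail vein), alone or 5 min after 15 Gy whole-body cobalt-60 γ-irradiation, which sterilizes oxygenated cells. Tumours excised 18 h after dosing and plated for clonogens for 14 days. n = 3 (vehicle or compound alone) or 5 (irradiated groups).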
For orientation: A xenograft is tissue or cells of one species grown in another, often human tumour cells in immunodeficient mice.

The subject of data set [13] is HT-29. The experiment in a line: Cytotoxicity against human HT-29 cells under hypoxic condition after 4 hrs by clonogenic assay. The data set is classed as functional, cell-based. Summed up:
as §4

For data set [14], the system named is HT-29. The experiment in a line: Cytotoxicity against human HT-29 cells under oxic condition after 4 hrs by clonogenic assay. It is filed as functional, cell-based. The method, boiled down: as §4
In data set [15] the test system is SiHa. The data set can be described thus: Antitumor activity against human SiHa cells xenografted in immunocompromized mouse assessed as number of colony forming cells per gram of tumor tissue at 13 umol/kg, iv tumor excised post 18 hrs followed by culturing for 14 days. The data set is classed as functional. Summed up:
as §5

The subject of data set [16] is NCI-H460. The data set can be described thus: Toxicity in human H460 cells xenografted immunocompromized mouse at 75 umol/kg, iv. The conditions noted are these: in vivo.
Data set [17] concerns SiHa. The data set can be described thus: Antitumor activity against human SiHa cells xenografted in immunocompromized gamma irradiated mouse assessed as log cell kill at 42 umol/kg, iv tumor excised post 18 hrs followed by culturing for 14 days under hypoxic condition. The data set is classed as functional. Summed up: as §6
In data set [18] the test system is SiHa. The data set can be described thus: Antitumor activity against human SiHa cells xenografted in immunocompromized mouse assessed as number of colony forming cells per gram of tumor tissue at 42 umol/kg, iv tumor excised post 18 hrs followed by culturing for 14 days. The data set is classed as functional. The method, boiled down: as §5
Data set [19] relates to SiHa. The data set can be described thus: Antitumor activity against human SiHa cells xenografted in immunocompromized gamma irradiated mouse assessed as number of colony forming cells per gram of tumor tissue at 42 umol/kg, iv tumor excised post 18 hrs followed by culturing for 14 days. The data set is classed as functional. The method, boiled down:
as §5

Data set [20] deals with NCI-H460. The data set can be described thus: Antitumor activity against human H460 cells xenografted in immunocompromized gamma irradiated mouse under hypoxic condition assessed as log cell kill at 75 umol/kg, iv tumor excised post 18 hrs followed by culturing for 14 days. It is filed as functional. Summed up:
as §6

The source made the active and inactive calls. The calls are words filed in the database; no cut-off is given here. A value given as a limit tells only on which side of the number the result lay.

By IC50 is commonly meant the concentration needed to halve the response being measured. Take `COc1cc2cc(C(=O)N3CC(COS(=O)(=O)Cc4ccccc4)c4c3cc([N+](=O)[O-])c3cc(S(N)(=O)=O)ccc43)[nH]c2c(OC)c1OC` (stereo unspecified): the half-inhibitory concentration (IC50) was determined as 42 nM in the data set on HT-29 [1], 180 nM in the data set with SiHa [5], 13000 nM in the data set on SiHa [6] and 35000 nM with HT-29 [7]. For the same molecule, the “Ratio IC50” value with HT-29 [2] was found to be 1010; in the data set on NCI-H460 [3], 0.67; in data set [4], 226; with A549 it was 20; with C-33-A, 177; with HCT-116, 193.
On to `COc1ccc(/C=C/C(=O)N2CC(COS(=O)(=O)Cc3ccccc3)c3c2cc([N+](=O)[O-])c2cc(C(N)=O)ccc32)cc1O` (stereo unspecified), for which the IC50 turned out to be 430 nM with HT-29 [1], 96 nM in the data set on SiHa [5], 2100 nM with SiHa [6] and 4600 nM with HT-29 [7]. For the same molecule, the “Ratio IC50” value in the data set with HT-29 [2] worked out at 21. Also, the result in the data set on SiHa [8] and with SiHa [9] was Active.
In the case of `NC(=O)c1ccc2c3c(cc([N+](=O)[O-])c2c1)N(C(=O)c1cc2cc(OCCO)ccc2[nH]1)CC3COS(=O)(=O)Cc1ccccc1` (stereo unspecified), the IC50 with HT-29 [1] came to 220 nM; in the data set on SiHa [5], 240 nM; with SiHa [6], 18500 nM; in the data set on HT-29 [7], 22000 nM. Further, the “Ratio IC50” value in the data set with HT-29 [2] is recorded as 105; in the data set with NCI-H460 [3], above 114; in data set [4] it was 255; in the data set with A549 it was 38; in the data set on C-33-A, 93; in the data set on HCT-116, 127. Besides, the result in the data set with SiHa [8] and with SiHa [9] was Active.
For `COc1ccc(/C=C/C(=O)N2CC(COS(=O)(=O)Cc3ccccc3)c3c2cc([N+](=O)[O-])c2cc(C(N)=O)ccc32)cc1` (stereo unspecified), the IC50 with HT-29 [1] worked out at 170 nM; in the data set with SiHa [5] it was 46 nM; with SiHa [6] it was 2100 nM; with HT-29 [7], 7000 nM. Besides, the “Ratio IC50” value was 40 in the data set with HT-29 [2]; 104 in the data set with NCI-H460 [3]; 644 in [4]; 34 in the data set on A549; 184 with C-33-A; 403 in the data set on HCT-116. Also, the results for the log10cfu in the data set on SiHa [10] and in the data set on SiHa [15] were 4.3 and 6.87, respectively. In the data set on HT-29 [11], the Ratio is on record as 4090. Further, the LCK in the data set with SiHa [12] is 1.16. Besides, the result with HT-29 [13] and with HT-29 [14] was Active.
Regarding `CN(C)CCOc1ccc2[nH]c(C(=O)N3CC(COS(=O)(=O)Cc4ccccc4)c4c3cc([N+](=O)[O-])c3cc(C(=O)NCCO)ccc43)cc2c1` (stereo unspecified), the IC50 in the data set on HT-29 [1] amounted to 570 nM; with SiHa [5], 210 nM; in the data set on SiHa [6], 2300 nM; in the data set on HT-29 [7], 4300 nM. For the same molecule, the “Ratio IC50” value in the data set on HT-29 [2] was determined as 12. The result in the data set on SiHa [8] and in the data set with SiHa [9] was Active.
Turning to `COc1ccc(/C=C/C(=O)N2CC(COS(=O)(=O)Cc3ccccc3)c3c2cc([N+](=O)[O-])c2cc(C#N)ccc32)cc1O` (stereo unspecified), the IC50 in the data set with HT-29 [1] is 620 nM; in the data set with SiHa [5] it was 19 nM; in the data set on SiHa [6], 570 nM; with HT-29 [7], 3400 nM. In addition, in the data set with HT-29 [2], the “Ratio IC50” value was 5.4. Further, the outcome with SiHa [8] and in the data set on SiHa [9] was Active.
`COc1cc2cc(C(=O)N3CC(COS(=O)(=O)Cc4ccccc4)c4c3cc([N+](=O)[O-])c3cc(C(N)=O)ccc43)[nH]c2c(OC)c1OC` (stereo unspecified): the IC50 with HT-29 [1] is 16 nM; in the data set on SiHa [5] it was 180 nM; in the data set on SiHa [6] it was 990 nM; with HT-29 [7], 9200 nM. For the same molecule, the “Ratio IC50” value with HT-29 [2] was determined as 1370; in the data set with NCI-H460 [3], 32; in [4], 86; in the data set on A549, 6.7; in the data set on C-33-A it was 76; in the data set with HCT-116, 13. For the same molecule, the result in the data set with SiHa [8] and with SiHa [9] was Active.
In the case of `COc1cc2cc(C(=O)N3CC(COS(C)(=O)=O)c4c3cc([N+](=O)[O-])c3cc(S(=O)(=O)NCCOP(=O)(O)O)ccc43)[nH]c2c(OC)c1OC` (stereo unspecified), the Activity entry with NCI-H460 [16] is listed as “Non-toxic”. Moreover, the LCK with SiHa [17] and in the data set on NCI-H460 [20] was 0.6 throughout. Further, the results for the log10cfu in the data set on SiHa [18] and with SiHa [19] were 7.15 and 4.38, respectively.

Source of the values: ChEMBL document CHEMBL2163287, “Nitro seco analogues of the duocarmycins containing sulfonate leaving groups as hypoxia-activated prodrugs for cancer therapy” (J Med Chem, 2012).
